Screening data (PubChem)
Shown are actives, neighbours in structure and some others; about 2.5% of the full set was active somewhere.
OX1R antag-1: OX1R (HCRTR1) antagonists, primary screen, fluorescence, CHO/OX1R cells, Fluo-8 calcium, orexin A; Fluo-8 calcium fluorescence; Orexin/Hypocretin receptor type 1 (Homo sapiens), O43613; 330,000 tested, 0.43% active; inhibition, % at 5 µM;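 active = inhibition above its plate's threshold, mean inhibition of all tested compounds on the plate plus 3 SD, cut at about 37% in these data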;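 note: 0% = orexin A challenge wells and 100% = SB-334867-A antagonist wells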
OX1R antag-2: antagonists of human orexin 1 receptor (OX1R). Orexin/Hypocretin receptor type 1 (Homo sapiens), O43613. AID 485270, 2010. 330,000 tested, 1.8% active. inhibition, % at 6.6 µM. OX1R-expressing cells, FRET antagonist read-out; in the data active = inhibition mostly above about 38%, no sharp cut-off; inactive = mostly below about 40%;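 note: 0% = agonist challenge alone and 100% = reference antagonist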
TRPML3 agonist: human TRPML3 channel agonists, primary screen, cell-based, HEK293 TRPML3-YFP, Fluo-8 calcium fluorescence, 3 µM; 220,000 tested, 0.29% active; 100% = the carbachol control signal; activation, % at 3 µM; Mucolipin-3 (Homo sapiens), Q8TDD5;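 active = activation above its plate's cutoff, the mean activation of the plate's test wells plus 3 SD, cut at about 12% in these data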;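 note: 0% = DMSO only wells and 100% = carbachol wells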
Target sequence (Q8TDD5 whole entry, looked up): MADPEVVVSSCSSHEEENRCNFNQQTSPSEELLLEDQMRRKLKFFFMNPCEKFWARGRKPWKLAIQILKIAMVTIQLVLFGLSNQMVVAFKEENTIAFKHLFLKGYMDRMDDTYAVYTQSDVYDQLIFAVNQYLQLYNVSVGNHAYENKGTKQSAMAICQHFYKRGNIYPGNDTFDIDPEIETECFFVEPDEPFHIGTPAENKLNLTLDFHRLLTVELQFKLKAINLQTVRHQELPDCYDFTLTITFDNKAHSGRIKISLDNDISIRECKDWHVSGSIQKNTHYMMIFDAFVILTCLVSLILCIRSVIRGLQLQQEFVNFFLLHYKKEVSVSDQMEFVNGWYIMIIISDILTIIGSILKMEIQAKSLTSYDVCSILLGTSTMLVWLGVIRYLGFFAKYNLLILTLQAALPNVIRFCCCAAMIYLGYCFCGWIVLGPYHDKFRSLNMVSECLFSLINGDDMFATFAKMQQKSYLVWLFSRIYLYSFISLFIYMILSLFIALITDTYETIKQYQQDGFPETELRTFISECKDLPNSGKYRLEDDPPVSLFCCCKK
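Test system – HEK293 line with stable expression of human TRPML3-YFP channel · Control set – carbachol 87 µM final as high control (100%), DMSO as low control (0%) · Signal – Fluo-8 calcium dye fluorescence, ex 470-495, em 515-575 nm · Incubation – 1-h 37 °C dye load, 5-s basal, 120-s post-compound reads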
zfTRPN1 agonist: zebrafish TRPN1 channel agonists, primary screen, cell-based, HEK293, calcium fluorescence; transient receptor potential cation channel N1 (TRPN1/NompC), Danio rerio; HEK293 zebrafish TRPN1-YFP, Fluo-8 calcium fluorescence; 100% = response to 87 µM carbachol; activation, % at 3 µM; 220,000 tested, 0.18% active; AID 1424, 2008;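 active = activation above its plate's cutoff, the mean activation of test wells on that plate plus 3 SD, cut at about 19% in these data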;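 note: 0% = DMSO alone and 100% = 87 µM carbachol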
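Control set: carbachol 87 µM as high control, DMSO as low control; system: HEK293 stable line with zebrafish TRPN1-YFP; read-out: % activation versus carbachol response; detection: intracellular calcium fluorescence with Fluo-8; doses: single test compound dose, 3 µM nominal, 0.3% DMSO; schedule: dye 1 h 37 °C plus 30 min RT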
CHO parental Ca: ATP-evoked calcium signal inhibitors, parental CHO, primary screen, counter-screen for OX1R antagonist project, cell-based, fluorescence, Fluo-8 calcium dye | inhibition, % at 5.6 µM | parental CHO-K1, ATP-induced calcium, Fluo-8 fluorescence | AID 463079, 2010 | 330,000 tested, 0.63% active;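 active = inhibition above that plate's mean sample inhibition plus 3 SD, cut at about 26% in these data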;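 note: 0% = ATP-challenged DMSO wells and 100% = DMSO wells without ATP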
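Material: Parental CHO cells | Reagent: ATP | Compound dosing: Single nominal dose of 5.6 µM per compound | Detection: Intracellular calcium via Fluo-8 no-wash fluorescent dye | Read-out: % inhibition of ATP-induced calcium mobilization | Benchmarks: Low control ATP plus DMSO, high control DMSO only | Replicates: Singlicate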
OX1R HTRF confirm: OX1R (HCRTR1) antagonists, confirmation, cell-based, HTRF. shares compounds with OX1R antag-2. OX1R-expressing cells, HTRF antagonist assay. inhibition, % at 6.6 µM. 1,800 tested, 49% active. AID 492964, 2010; in the data active = inhibition above about 55%;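 note: CHO cells expressing OX1R stimulated with orexin A at about EC80; 0% = agonist challenge alone and 100% = reference antagonist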
CHO-K1 HTRF cnt: signal inhibition in parental CHO-K1 cells, counter-screen for OX1R antagonist project, cell-based, HTRF. shares compounds with OX1R antag-2. inhibition, % at 6.6 µM. HTRF counterscreen. 1,800 tested, 48% active; in the data active = inhibition above about 17%;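 note: 0% = agonist challenge with vehicle and 100% = vehicle alone without agonist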
Active calls of the source: *; nt = no result given.

SMILES	OX1R antag-1	OX1R antag-2	TRPML3 agonist	zfTRPN1 agonist	CHO parental Ca	OX1R HTRF confirm	CHO-K1 HTRF cnt
COc1ccc(C(=O)c2ccccc2)c2c(O)ccc(C(=O)c3ccccc3)c12	18	104*	0	0	6	60*	6
O=C(Nc1cccnc1)c1ccc(COc2ccccc2Br)o1	-16	22	0	0	3	nt	nt
CCOC(=O)c1csc(-c2ccc([N+](=O)[O-])cc2)n1	0	104*	0	0	-5	40	44*
Cc1cc(C)c2ccc3c(C)c(C)nc3c2[nH]1	-2	35	0	0	4	nt	nt
CC1=CC(=NOC(=O)/C=C/c2ccccc2)C=C(C)C1=O	3	82*	0	0	-9	29	3
COC(=O)/C=C/c1sc2nc(C)cc(C)c2c1N=CN(C)C	nt	nt	0	-1	nt	nt	nt
Nc1ccc(S(=O)(=O)NCC(=O)OC2CCOC2=O)cc1[N+](=O)[O-] (stereo not given)	-8	14	nt	nt	-5	nt	nt
CC(=O)c1ccc(OCC(=O)Nc2c(C)nn(-c3ccccc3)c2C)cc1	-8	91*	nt	nt	-8	27	7
O=C(NNc1c2ccccc2nc2ccccc12)c1ccccc1Cl	-14	83*	nt	nt	1	50	-1
CC(=O)NC(CC(=O)O)c1ccc([N+](=O)[O-])cc1 (stereo not given)	-7	21	1	2	-9	nt	nt
CCOC(=O)c1nn(-c2ccccc2)c(=O)c2c(N)scc12	-22	108*	0	0	-13	31	17*
CCC(=O)Nc1ccc2oc(-c3ccccc3Br)nc2c1	23	84*	1	1	5	51	0
CC(=O)Nc1ccc2oc(-c3ccccc3Br)nc2c1	3	78*	0	0	-10	42	0
CCN(C[C@H]1N[C@@](C)(C(=O)OC)[C@H]2C(=O)N(C)C(=O)[C@@H]12)C(=O)Nc1ccc(Cl)cc1	-13	3	nt	nt	-12	nt	nt
COc1ccc(N2CCN(C(=O)c3ccc(CS(=O)(=O)c4ccc(OC)cc4)o3)CC2)cc1	-19	9	1	2	-20	nt	nt
c1ccc2oc(-c3ccc4nc[nH]c4c3)nc2c1	15	54	1	-1	-9	nt	nt
O=C1C(=O)c2ccccc2C([O-])=C1[n+]1ccccc1	-13	171*	1	1	-10	60*	108*
Cc1cccn2c(=O)c3cc(C(=O)NC(C)C)c(=N)n(Cc4ccncc4)c3nc12	-27	84*	1	-1	-14	50	57*
O=C(NCCN1CCOCC1)c1cc([N+](=O)[O-])cc([N+](=O)[O-])c1	-6	78*	nt	nt	-11	50	72*
O=C(O)CN1C(=O)/C(=C\c2cn(CC(=O)N3CCOCC3)c3ccccc23)SC1=S	7	100*	2	5	4	43	49*
CN(C)c1nc(N)nc(CSc2nnnn2C)n1	0	17	1	2	-4	nt	nt
O=C1C(NS(=O)(=O)c2cccs2)=C(N2CCOCC2)C(=O)c2ccccc21	6	86*	0	1	0	95*	63*
O=c1[nH]c2ccc(Cl)cc2c(-c2ccccc2)c1[N+](=O)[O-]	16	81*	nt	nt	-15	75*	6
NC(=O)c1cccc2cc3ccccc3cc12	4	77*	0	-1	-18	26	15
NC(=O)c1c(NC(=O)c2ccccc2Cl)sc2c1CCC2	-7	34	nt	nt	-17	nt	nt
SMILES	OX1R antag-1	OX1R antag-2	TRPML3 agonist	zfTRPN1 agonist	CHO parental Ca	OX1R HTRF confirm	CHO-K1 HTRF cnt
COc1cccc(C(=O)NCC2CCCN2S(=O)(=O)c2cccs2)c1 (stereo not given)	-11	30	nt	nt	-9	nt	nt
Cc1nonc1CN(C)C(=O)CC1C(=O)NCCN1Cc1cccc(C(F)(F)F)c1 (stereo not given)	-17	1	0	0	-20	nt	nt
Cc1ccnc2nc(C(=O)OCC(=O)NC3CCCC(C)C3C)nn12 (stereo not given)	-12	6	nt	nt	-5	nt	nt
O=C(NC1CCCCC1)N1CCN(c2ccccc2Cl)CC1	-9	4	nt	nt	1	nt	nt
Cn1c(N)c(C(=O)COC(=O)CC(NC(=O)c2ccccc2Cl)c2ccccc2)c(=O)n(C)c1=O (stereo not given)	-26	9	1	2	-26	nt	nt
CN(C)c1ccc(/C=c2\sc3n(c2=O)CCCN=3)cc1	-13	116*	2	1	-11	36	31*
O=C(c1ccc2c(c1)C(=O)N(CCCO)C2=O)c1ccc2c(c1)C(=O)N(CCCO)C2=O	-16	149*	1	3	-15	56*	67*
O=C(Nc1oc2ccccc2c(=O)c1-c1ccc(Br)cc1)c1ccco1	-12	18	nt	nt	-11	nt	nt
COc1cccc2c1C(=O)C=C(C)C2=O	-21	124*	0	0	-2	72*	92*
CN1CN=C(NS(=O)(=O)c2ccc([N+](=O)[O-])cc2)NC1	-10	83*	nt	nt	-2	32	30*
COc1ccccc1CNC(=O)CN(c1ccc(C)cc1)S(=O)(=O)c1c(C)n[nH]c1C	-14	19	-1	1	-18	nt	nt
COc1ccc(CC(=O)NCc2nnc(SCC(=O)Nc3ccccc3)n2C)cc1	-4	14	1	0	-7	nt	nt
COc1ccccc1NS(=O)(=O)c1ccc2oc(SCC(C)=O)nc2c1	-9	14	nt	nt	3	nt	nt
O=c1c2ccccc2nc2c3ccccc3c(NCc3ccccn3)nn12	4	90*	1	0	-18	88*	7
Cc1c(C)n(C)c2ccc(C(=O)Nc3cccc4ccccc34)cc12	10	85*	-1	1	-17	77*	10
